# Assay results published in paper PMC5538437 (Genes & Development, 2017).
# Key:
# [1] = test system: R-Luc-6xMS2-A95-MALAT1 reporter; assay: Tethering assay, R-Luc-6xMS2-A95-MALAT1 reporter, HEK293T cells; assay type: cell-based, human; settings: MS2-HA-GYF2, HEK293T cells
# Summary of the method: (§1)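 HEK293T cells transfected with 0.25 µg F-Luc-GFP control plasmid, 0.5 µg R-Luc-6xMS2-A95-MALAT1 reporter (or R-Luc-A95-MALAT1, lacking MS2 sites), 0.25 µg GFP-MBP, and 0.3 µg MS2-HA or 1 µg MS2-HA-GYF2 (wild type or canonical mutant) plasmid. Dual luciferase read 2 d post-transfection. R-Luc normalized to F-Luc, set to 100% for MS2-HA. Mean ± SD of three independent experiments.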
# [2] = test system: R-Luc-ARE-A90-MALAT1 reporter; assay type: cell-based, human; settings: λN-HA-TTPΔNIM with GFP-GYF2 and/or λN-HA-4EHP, GYF1/2-null HEK293T cells
# Summary of the method: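 Wild-type and GYF1/2-null HEK293T cells received 1 µg R-Luc-ARE-A90-MALAT1 reporter and 0.25 µg F-Luc-GFP control. Where indicated, they also received 50 ng λN-HA-TTPΔNIM, 0.2 µg GFP-MBP, 1 µg GFP-GYF2 (wild type or C*) and 0.5 µg λN-HA-4EHP. Dual luciferase was measured 2 d post-transfection. R-Luc/F-Luc was set to 100% without TTP for each cell line.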
# 4EHP = assay: Pull-down / coimmunoprecipitation with 4EHP in HEK293T cell lysates; assay type: binding, human; settings: HEK293T cell lysates, streptavidin pull-down, Western blot
# Summary of the method: (§2)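 Streptavidin-bead pull-down from RNase A-treated HEK293T lysates of cells expressing V5-SBP-tagged 4EHP or eIF4E (wild type or mutants). Co-bound endogenous GYF2, 4E-T and 4E-BP1 were probed; for 4EHP, co-expressed GFP-4E-BP1 was also probed, with V5-SBP-MBP as negative control. Inputs and bound fractions were analysed by Western blot with anti-V5, anti-GFP, anti-GYF2 and other antibodies, using ECL detection.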
# eIF4E = assay: Pull-down / coimmunoprecipitation with eIF4E in HEK293T cell lysates; assay type: binding, human; settings: streptavidin pull-down, Western blot
# Summary of the method: as §2
# [3] = biological target: T1, 4EHP–GYF2 (35–105) complex (Homo sapiens, UniProt O60573+Q6Y7W6); assay: ITC, m7GpppG cap analog vs 4EHP–GYF2 complex; assay type: binding; settings: 20 mM HEPES pH 7.5, 200 mM NaCl
# T1 sequence (O60573 52-234): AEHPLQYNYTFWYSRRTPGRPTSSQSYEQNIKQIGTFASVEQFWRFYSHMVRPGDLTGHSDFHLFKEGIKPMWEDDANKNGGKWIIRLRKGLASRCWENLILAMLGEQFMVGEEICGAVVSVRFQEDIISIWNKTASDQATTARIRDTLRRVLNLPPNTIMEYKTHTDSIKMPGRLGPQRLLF
# T1 sequence (Q6Y7W6 35-105 partner limits assumed): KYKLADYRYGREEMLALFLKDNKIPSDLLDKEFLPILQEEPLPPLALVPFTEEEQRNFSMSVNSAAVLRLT
# [4] = biological target: T2, 4EHP RE-LL–4E-BP1 complex (Homo sapiens, UniProt O60573, E149L/R103L); assay: Competition assay, preassembled 4EHP RE-LL–4E-BP1 complex; assay type: biochemical; settings: after 60 min of incubation with equimolar GYF2 fragment
# T2 sequence (O60573 52-234 R103L/E149L): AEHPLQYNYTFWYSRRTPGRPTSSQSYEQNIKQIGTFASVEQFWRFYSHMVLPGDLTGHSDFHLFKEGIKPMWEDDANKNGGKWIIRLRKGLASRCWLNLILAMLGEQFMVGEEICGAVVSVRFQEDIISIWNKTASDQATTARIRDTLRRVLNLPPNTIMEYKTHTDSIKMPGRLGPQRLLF
# [5] = test system: R-Luc-A95-MALAT1 reporter; assay: Tethering assay, reporter lacking the MS2-binding sites; assay type: cell-based, human; settings: MS2-HA-GYF2, HEK293T cells
# Summary of the method: as §1
# 4EHP–4E-BP1 complex = biological target: T3, 4EHP–4E-BP1 complex (Homo sapiens, UniProt O60573); assay: Competition assay, preassembled 4EHP–4E-BP1 complex; assay type: biochemical; settings: competition assay with equimolar GYF2 fragment
# T3 sequence (O60573 52-234): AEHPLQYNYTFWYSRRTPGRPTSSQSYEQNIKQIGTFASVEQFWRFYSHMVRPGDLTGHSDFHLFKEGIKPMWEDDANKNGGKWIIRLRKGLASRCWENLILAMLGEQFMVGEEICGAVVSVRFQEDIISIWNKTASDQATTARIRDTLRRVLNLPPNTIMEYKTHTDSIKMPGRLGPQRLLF
# [6] = test system: R-Luc-5BoxB-A95-MALAT1 reporter; assay type: cell-based, human; settings: λN-HA-4EHP with GFP-MBP or GFP-GYF2, GYF1/2-null HEK293T cells
# Summary of the method: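 GYF1/2-null and control HEK293T cells were seeded at 0.6 × 10^6 cells per well and lipofected. Each well received 0.25 µg F-Luc-GFP control, 0.5 µg R-Luc-5BoxB-A95-MALAT1 reporter, and 0.3 µg λN-HA or 0.7 µg λN-HA-4EHP. Cells also got 0.25 µg GFP-MBP, 1.8 µg GFP-GYF2 wild type or 1.2 µg C* mutant. Luciferases were read after 2 d. R-Luc/F-Luc was set to 100% for λN-HA. Mean ± SD, three independent experiments.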
# endogenous GYF1 = assay: Pull-down of GYF1 by tagged 4EHP in HEK293T cells; assay type: binding, human; settings: V5-SBP-4EHP, Western blot
# endogenous GYF2 = assay: Pull-down of GYF2 by tagged 4EHP in HEK293T cells; assay type: binding, human; settings: Western blot
# Summary of the method: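 Streptavidin pull-downs used HEK293T lysates containing RNase A and expressed V5-SBP-4EHP, wild type or mutants. V5-SBP-MBP was the negative control. Inputs (1–1.5%) and bound fractions (up to 30% for GYF2) were analysed by Western blot with anti-V5 and anti-GYF2 antibodies, using ECL detection.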
molecule,measurement,setting,value
"GYF2 C: GYF2 residues K35–K54, canonical 4EHP-binding region (KYKLADYRYGREEMLALFLK; UniProt Q6Y7W6 35-54, looked up, fragment)",repression of MS2 reporter expression,[1],still repressed the expression of the R-Luc-6xMS2-A95-MALAT1 reporter as efficiently as wild-type GYF2
same,"TTP-mediated repression of the ARE reporter, GYF1/2-null cells",[2],No restoration was observed
"4E-T: Hs 4E-T Q9NRA8, full-length (1–985) (protein) MDRRSMGETESGDAFLDLKKPPASKCPHRYTKEELLDIKELPHSKQRPSCLSEKYDSDGVWDPEKWHASLYPASGRSSPVESLKKELDTDRPSLVRRIVDPRERVKEDDLDVVLSPQRRSFGGGCHVTAAVSSRRSGSPLEKDSDGLRLLGGRRIGSGRIISARTFEKDHRLSDKDLRDLRDRDRERDFKDKRFRREFGDSKRVFGERRRNDSYTEEEPEWFSAGPTSQSETIELTGFDDKILEEDHKGRKRTRRRTASVKEGIVECNGGVAEEDEVEVILAQEPAADQEVPRDAVLPEQSPGDFDFNEFFNLDKVPCLASMIEDVLGEGSVSASRFSRWFSNPSRSGSRSSSLGSTPHEELERLAGLEQAILSPGQNSGNYFAPIPLEDHAENKVDILEMLQKAKVDLKPLLSSLSANKEKLKESSHSGVVLSVEEVEAGLKGLKVDQQVKNSTPFMAEHLEETLSAVTNNRQLKKDGDMTAFNKLVSTMKASGTLPSQPKVSRNLESHLMSPAEIPGQPVPKNILQELLGQPVQRPASSNLLSGLMGSLEPTTSLLGQRAPSPPLSQVFQTRAASADYLRPRIPSPIGFTPGPQQLLGDPFQGMRKPMSPITAQMSQLELQQAALEGLALPHDLAVQAANFYQPGFGKPQVDRTRDGFRNRQQRVTKSPAPVHRGNSSSPAPAASITSMLSPSFTPTSVIRKMYESKEKSKEEPASGKAALGDSKEDTQKASEENLLSSSSVPSADRDSSPTTNSKLSALQRSSCSTPLSQANRYTKEQDYRPKATGRKTPTLASPVPTTPFLRPVHQVPLVPHVPMVRPAHQLHPGLVQRMLAQGVHPQHLPSLLQTGVLPPGMDLSHLQGISGPILGQPFYPLPAASHPLLNPRPGTPLHLAMVQQQLQRSVLHPPGSGSHAAAVSVQTTPQNVPSRSGLPHMHSQLEHRPSQRSSSPVGLAKWFGSDVLQQPLPSMPAKVISVDELEYRQ","interaction with 4EHP in cell lysates, endogenous binding partner",4EHP,interacted with both eIF4E and 4EHP
same,interaction with eIF4E in cell lysates,eIF4E,interacted with both eIF4E and 4EHP
"GYF2 C+L+NC+A: GYF2 residues K35–T105, complete 4EHP-binding region (left off: MBP, N-terminal, state not stated | GB1, C-terminal, kept) KYKLADYRYGREEMLALFLKDNKIPSDLLDKEFLPILQEEPLPPLALVPFTEEEQRNFSMSVNSAAVLRLT",effect on 4EHP's affinity for the m7GpppG cap analog,[3],did not increase the affinity of 4EHP for an m^7GpppG cap analog
same,4E-BP1 displaced from 4EHP RE-LL,[4],40%
"GYF2: Hs GIGYF2 Q6Y7W6-1, full-length (1–1299) (protein) MAAETQTLNFGPEWLRALSSGGSITSPPLSPALPKYKLADYRYGREEMLALFLKDNKIPSDLLDKEFLPILQEEPLPPLALVPFTEEEQRNFSMSVNSAAVLRLTGRGGGGTVVGAPRGRSSSRGRGRGRGECGFYQRSFDEVEGVFGRGGGREMHRSQSWEERGDRRFEKPGRKDVGRPNFEEGGPTSVGRKHEFIRSESENWRIFREEQNGEDEDGGWRLAGSRRDGERWRPHSPDGPRSAGWREHMERRRRFEFDFRDRDDERGYRRVRSGSGSIDDDRDSLPEWCLEDAEEEMGTFDSSGAFLSLKKVQKEPIPEEQEMDFRPVDEGEECSDSEGSHNEEAKEPDKTNKKEGEKTDRVGVEASEETPQTSSSSARPGTPSDHQSQEASQFERKDEPKTEQTEKAEEETRMENSLPAKVPSRGDEMVADVQQPLSQIPSDTASPLLILPPPVPNPSPTLRPVETPVVGAPGMGSVSTEPDDEEGLKHLEQQAEKMVAYLQDSALDDERLASKLQEHRAKGVSIPLMHEAMQKWYYKDPQGEIQGPFNNQEMAEWFQAGYFTMSLLVKRACDESFQPLGDIMKMWGRVPFSPGPAPPPHMGELDQERLTRQQELTALYQMQHLQYQQFLIQQQYAQVLAQQQKAALSSQQQQQLALLLQQFQTLKMRISDQNIIPSVTRSVSVPDTGSIWELQPTASQPTVWEGGSVWDLPLDTTTPGPALEQLQQLEKAKAAKLEQERREAEMRAKREEEERKRQEELRRQQEEILRRQQEEERKRREEEELARRKQEEALRRQREQEIALRRQREEEERQQQEEALRRLEERRREEEERRKQEELLRKQEEEAAKWAREEEEAQRRLEENRLRMEEEAARLRHEEEERKRKELEVQRQKELMRQRQQQQEALRRLQQQQQQQQLAQMKLPSSSTWGQQSNTTACQSQATLSLAEIQKLEEERERQLREEQRRQQRELMKALQQQQQQQQQKLSGWGNVSKPSGTTKSLLEIQQEEARQMQKQQQQQQQHQQPNRARNNTHSNLHTSIGNSVWGSINTGPPNQWASDLVSSIWSNADTKNSNMGFWDDAVKEVGPRNSTNKNKNNASLSKSVGVSNRQNKKVEEEEKLLKLFQGVNKAQDGFTQWCEQMLHALNTANNLDVPTFVSFLKEVESPYEVHDYIRAYLGDTSEAKEFAKQFLERRAKQKANQQRQQQQLPQQQQQQPPQQPPQQPQQQDSVWGMNHSTLHSVFQTNQSNNQQSNFEAVQSGKKKKKQKMVRADPSLLGFSVNASSERLNMGEIETLDDY",repression of MS2 reporter expression,[1],repressed mRNA reporter expression in tethering assays
same,effect on reporter lacking the MS2-binding sites,[5],did not repress a reporter lacking the MS2-binding sites
same,competitive advantage over 4E-BP1 for binding to 4EHP,4EHP–4E-BP1 complex,the auxiliary sequences afford GYF2 a competitive advantage over 4E-BP1 for binding to 4EHP
same,repression of tethered reporter by 4EHP in GYF1/2-null cells,[6],restored by transient expression of wild-type GFP-tagged GYF2
"4EHP RE-LL: 4EHP R103L, E149L; auxiliary surface mutant (protein) MNNKFDALKDDDSGDHDQNEENSTQKDGEKEKTERDKNQSSSKRKAVVPGPAEHPLQYNYTFWYSRRTPGRPTSSQSYEQNIKQIGTFASVEQFWRFYSHMVLPGDLTGHSDFHLFKEGIKPMWEDDANKNGGKWIIRLRKGLASRCWLNLILAMLGEQFMVGEEICGAVVSVRFQEDIISIWNKTASDQATTARIRDTLRRVLNLPPNTIMEYKTHTDSIKMPGRLGPQRLLFQNLWKPRLNVP",binding to endogenous GYF1,endogenous GYF1,disrupted binding to endogenous GYF1
same,binding to endogenous GYF2,endogenous GYF2,strongly reduced binding to endogenous GYF2
